Assay [1] concerns Human alphaherpesvirus 1. The experiment in a line: Antiviral activity against Human herpesvirus 1 isolate P42 infected in African green monkey vero cells assessed as log reduction in viral titer at 50 uM. It is filed as functional. In outline:
(§1)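 Laboratory HSV-1 F1 or patient-swab HSV-1 isolates were prepared as clarified Vero supernatants. They were incubated 1 h with a range of EGCG concentrations in RPMI 1640/1% FCS at pH 7.4. Titres were determined on Vero cells by 5-day CPE endpoint (Reed-Muench). IC99 was read graphically as 99% titre drop from untreated; mean ± SD, three experiments.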

The test system of assay [2] is Human alphaherpesvirus 1. The experiment in a line: Antiviral activity against Human herpesvirus 1 F1 assessed as damage of viral particle at 100 uM after 2 hrs by electron microscopy. In kind it is functional, organism-based.
In assay [3] the test system is Human alphaherpesvirus 1. The experiment in a line: Antiviral activity against Human herpesvirus 1 isolate P32 infected in African green monkey vero cells assessed as reduction in viral titer at 100 uM. It is filed as functional, organism-based. In outline:
as §1

The test system of assay [4] is Human alphaherpesvirus 2. The experiment in a line: Antiviral activity against Human herpesvirus 2 isolate P12 infected in African green monkey CV1 cells assessed as log reduction in viral titer at 12.5 uM. It is filed as functional, CV-1. The method, boiled down:
(§2)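 HSV-2 patient-swab isolates were grown as clarified CV-1 supernatants and incubated 1 h with a range of EGCG concentrations (RPMI 1640/1% FCS, pH 7.4). They were titrated on CV-1 cells from 10-fold dilutions by 5-day CPE at 37°C, with Reed-Muench TCID50. IC99 was derived graphically as 99% reduction from zero-drug titre; mean ± SD, three experiments.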

Assay [5] concerns Human alphaherpesvirus 2. The experiment in a line: Antiviral activity against Human herpesvirus 2 isolate P47 infected in African green monkey CV1 cells assessed as log reduction in viral titer at 100 uM within 20 mins. In kind it is functional, CV-1. The method, boiled down:
(§3)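 Time course: clarified CV-1 supernatant of HSV-2 (clinical isolates or strain 333) was exposed to 100 μM EGCG for increasing times. It was then titrated by tenfold dilution on CV-1 cells, three wells per dilution, for 5 days at 37°C with CPE read-out. Reed-Muench TCID50 was compared with the untreated titer. Mean of three separate experiments.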

Assay [6] deals with Human alphaherpesvirus 1. The experiment in a line: Antiviral activity against Human herpesvirus 1 isolate P15 infected in African green monkey vero cells assessed as log reduction in viral titer at 100 uM after 40 to 60 mins. In kind it is functional. In outline: (§4)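 In the time course, HSV-1 clinical isolates (clarified Vero supernatants) were exposed to 100 μM EGCG for varying times up to 60 min. Residual infectivity was then titrated on Vero cells by 5-day CPE endpoint with Reed-Muench calculation. Mean ± SD of three separate experiments.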

Assay [7] concerns Human alphaherpesvirus 2. The experiment in a line: Antiviral activity against Human herpesvirus 2 isolate P22 infected in African green monkey CV1 cells assessed as log reduction in viral titer at 100 uM within 10 mins. It is filed as functional, CV-1. The method, boiled down:
as §3

Assay [8] has as its system Human alphaherpesvirus 1. The experiment in a line: Binding affinity to Envelope glycoprotein D in Human herpesvirus 1 F1 assessed as macromolecular complex formation by SDS-PAGE. The method, boiled down: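 Purified HSV-1 gB or gD (500 to 700 μg/ml) was incubated with EGCG (250 μg/ml; 545 μM) in 0.1 M potassium phosphate, pH 7.0, at 35°C for 24 h. Products were denatured at 50°C for 15 min in sample buffer and run on 6.5% SDS-PAGE. Bands were stained with Coomassie blue to detect higher-molecular-weight complexes.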

Assay [9] concerns Human alphaherpesvirus 2. The experiment in a line: Antiviral activity against Human herpesvirus 2 isolate P2 infected in African green monkey CV1 cells assessed as log reduction in viral titer at 12.5 uM. In kind it is functional, CV-1. The method, boiled down: (§5)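 HSV-2 (clinical swab isolates or strain 333) was grown in CV-1 cells and used as clarified supernatant. Virus was exposed to graded EGCG for 1 h in RPMI 1640 with 1% FCS, pH 7.4. Tenfold dilutions were titrated on CV-1 cells, three wells each, 5 days at 37°C, scoring CPE. TCID50 was calculated by Reed-Muench. IC99 was read graphically as 99% titer drop from the zero-concentration titer. Mean of three experiments.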

The test system of assay [10] is Human alphaherpesvirus 2. The experiment in a line: Antiviral activity against Human herpesvirus 2 strain 333 infected in African green monkey CV-1 cells assessed as log reduction in viral titer at 100 uM after 20 mins. In kind it is functional. In outline:
as §3

For assay [11], the system named is Human alphaherpesvirus 2. The experiment in a line: Antiviral activity against Human herpesvirus 2 isolate P27 infected in African green monkey CV1 cells assessed as log reduction in viral titer at 100 uM within 10 mins. It is filed as functional, CV-1. The method, boiled down:
as §3

Assay [12] has as its system Human alphaherpesvirus 1. The experiment in a line: Antiviral activity against Human herpesvirus 1 isolate P42 infected in African green monkey vero cells assessed as reduction in viral titer. It is filed as functional, organism-based. The note with it: Human alphaherpesvirus 1, isolate P42, Vero. In outline:
as §1

In assay [13] the test system is Human alphaherpesvirus 2. The experiment in a line: Antiviral activity against Human herpesvirus 2 isolate P22 infected in African green monkey CV1 cells. In kind it is functional, organism-based. The note with it: Human alphaherpesvirus 2, isolate P22, CV-1. The method, boiled down:
as §5

In assay [14] the test system is Human alphaherpesvirus 1. The experiment in a line: Antiviral activity against Human herpesvirus 1 isolate P56 infected in African green monkey vero cells assessed as log reduction in viral titer at 100 uM within 10 mins. It is filed as functional. In outline:
as §4

For assay [15], the system named is Human alphaherpesvirus 2. The experiment in a line: Antiviral activity against Human herpesvirus 2 isolate P2 infected in African green monkey CV1 cells. It is filed as functional, organism-based. The note with it: Human alphaherpesvirus 2, isolate P2, CV-1. The method, boiled down:
as §2

Assay [16] relates to Human alphaherpesvirus 1. The experiment in a line: Antiviral activity against Human herpesvirus 1 isolate P42 infected in African green monkey vero cells assessed as log reduction in viral titer at 100 uM after 30 mins. In kind it is functional. In outline:
as §4

Assay [17] deals with Human alphaherpesvirus 2. The experiment in a line: Antiviral activity against Human herpesvirus 2 isolate P12 infected in African green monkey CV1 cells assessed as log reduction in viral titer at 100 uM within 10 mins. In kind it is functional, CV-1. The method, boiled down: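 HSV-2 clinical isolates from clarified CV-1 supernatants were held with 100 μM EGCG for timed intervals, from 10 min onward. Surviving virus was titrated on CV-1 cells by 10-fold dilution and 5-day CPE scoring, with TCID50 by Reed-Muench. Values are mean ± SD, three experiments.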

Assay [18] concerns Human alphaherpesvirus 1. The experiment in a line: Antiviral activity against Human herpesvirus 1 isolate P32 infected in African green monkey vero cells assessed as log reduction in viral titer at 100 uM within 20 mins. It is filed as functional. In outline:
as §4

For assay [19], the system named is Human alphaherpesvirus 1. The experiment in a line: Antiviral activity against Human herpesvirus 1 isolate P38 infected in African green monkey vero cells assessed as log reduction in viral titer at 100 uM after 30 mins. In kind it is functional. The method, boiled down: as §4
Assay [20] concerns Human alphaherpesvirus 1. The experiment in a line: Antiviral activity against Human herpesvirus 1 isolate P56 infected in African green monkey vero cells assessed as log reduction in viral titer at 100 uM within 20 mins. In kind it is functional. In outline:
as §4

Assay [21] has as its system Human alphaherpesvirus 1. The experiment in a line: Antiviral activity against Human herpesvirus 1 isolate P32 infected in African green monkey vero cells assessed as log reduction in viral titer at 100 uM after 30 mins. It is filed as functional. The method, boiled down: as §4
For assay [22], the system named is Human alphaherpesvirus 1. The experiment in a line: Antiviral activity against Human herpesvirus 1 isolate P38 infected in African green monkey vero cells assessed as log reduction in viral titer at 50 uM. It is filed as functional. In outline: as §1
Assay [23] concerns Human alphaherpesvirus 1. The experiment in a line: Antiviral activity against Human herpesvirus 1 F1 assessed as decrease in labeled gD envelope glycoprotein at 100 uM after 2 hrs by electron microscopy. In kind it is functional, organism-based. The method, boiled down: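 Purified HSV-1 F1 virions were treated with 100 μM EGCG for 2 h, fixed in glutaraldehyde/paraformaldehyde and LR White-embedded without osmium. Nickel-grid sections were blocked with BSA and goat serum, then labelled overnight with anti-gB or anti-gD monoclonal (1:15) and 15 nm colloidal gold. Labelled versus unlabelled particles were counted in 10 fields of 100 particles; mean ± SD.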

In assay [24] the test system is Human alphaherpesvirus 2. The experiment in a line: Antiviral activity against Human herpesvirus 2 strain 333 infected in African green monkey vero cells assessed as log reduction in viral titer at 100 uM after 60 mins. In kind it is functional. The method, boiled down:
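Lab strain HSV-2 333 was grown and titrated either in CV-1 cells or in Vero cells. Virus was incubated with 100 μM EGCG for 60 min, then titrated as tenfold dilutions for 5 days at 37°C with CPE scoring. Reed-Muench TCID50 of treated versus control virus gave the titer decrease. Mean of three experiments.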

By IC99 is commonly meant the point of the concentration-response curve where the effect stands at 99%.

Activity calls are given as the source filed them. The calls are words filed in the database; no cut-off is given here. Some results are limits rather than exact numbers.

For `O=C(O[C@@H]1Cc2c(O)cc(O)cc2O[C@@H]1c1cc(O)c(O)c(O)c1)c1cc(O)c(O)c(O)c1` [EPIGALOCATECHIN GALLATE], the FC in assay [1] is given as 2; in [4] it was “>=2”; in [5] it was 3; in [6], 3; in [7] it was 2; in assay [9], “>=2”. Also, the FC entry in assay [10] is reported as “>=3”; in assay [11], 2; in assay [14], 2; in assay [16], 2; in assay [17] it was 2; in assay [18] it was 3. Also, the FC in [19] turned out to be 2; in assay [20] it was 3; in assay [21], 2; in assay [22], 2; in assay [24] it was 4. The result in assay [2], in assay [3], in [8] and in [23] was Active. Besides, the IC99 in [12] is 49.1 µM; in assay [13], 12.5 µM; in [15] it was 12.3 µM.

The values above are taken from ChEMBL document CHEMBL1629542, “Epigallocatechin gallate inactivates clinical isolates of herpes simplex virus” (Antimicrob Agents Chemother, 2008).
